In series [1] the test system is COS-7. The series is described as follows: Cytotoxicity against African green monkey COS7 cells assessed as effect on metabolic activity at 10 uM measured after 72 hrs by MTT assay. Format: ADME, cell-based. Conditions: chlorocebus aethiops, cos-7, 72 h. In outline: (§1)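 COS-7 cells seeded at 2×10^3 per well in triplicate, grown 24 h, then exposed to test agent or DMSO vehicle (final DMSO ≤0.1%) for 72 h. Metabolic activity read with a modified MTT (EZ4U) kit. Background from FCS-containing medium plus substrate subtracted. Expressed relative to vehicle control set to 100%. Mean +SD of ≥3 independent experiments.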
In general terms: Tetrazolium assays rely on reduction of a dye to a coloured formazan, in cell work by metabolically active cells.

Series [2] has as its system COS-7. The series is described as follows: Cytotoxicity against African green monkey COS7 cells assessed as effect on metabolic activity at 20 uM measured after 72 hrs by MTT assay. Format: ADME, cell-based. The following applies: chlorocebus aethiops, cos-7, 72 h. The procedure, abridged:
as §1

Series [3] in a line: Cytotoxicity against human HS5 cells assessed as cell death at 10 uM measured after 72 hrs by Propidium iodide stain based FACS analysis. The following applies: hs5, 72 h. In outline:
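HS-5 cells seeded at 0.5×10^5 per well and treated with compound or DMSO vehicle (final DMSO ≤0.1%) for 72 h. Harvested cells stained with PI/Triton-X100 for 2 h at 4 °C. Dead cells were counted by flow cytometry as nuclei in the sub-G1 window. Mean +SEM of ≥3 independent experiments.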
Background: A flow cytometer gives signals particle by particle.

A short description of series [4]: Modulation of cell death in imatinib-resistant human K562 cells assessed by increase in imatinib-mediated cell death in presence of presence of imatinib measured after 72 hrs by Propidium iodide stain based FACS assay (reference value: 17%). Format: functional.
Series [5] in a line: Modulation of cell death in imatinib-resistant human K562 cells assessed by increase in imatinib-mediated cell death in presence of presence of imatinib at 2.5 uM measured after 72 hrs by Propidium iodide stain based FACS assay (reference value: 17%). Format: functional.
Series [6] has as its target T1, Signal transducer and activator of transcription 5A (Homo sapiens) (UniProt P42229).
T1 sequence (whole entry): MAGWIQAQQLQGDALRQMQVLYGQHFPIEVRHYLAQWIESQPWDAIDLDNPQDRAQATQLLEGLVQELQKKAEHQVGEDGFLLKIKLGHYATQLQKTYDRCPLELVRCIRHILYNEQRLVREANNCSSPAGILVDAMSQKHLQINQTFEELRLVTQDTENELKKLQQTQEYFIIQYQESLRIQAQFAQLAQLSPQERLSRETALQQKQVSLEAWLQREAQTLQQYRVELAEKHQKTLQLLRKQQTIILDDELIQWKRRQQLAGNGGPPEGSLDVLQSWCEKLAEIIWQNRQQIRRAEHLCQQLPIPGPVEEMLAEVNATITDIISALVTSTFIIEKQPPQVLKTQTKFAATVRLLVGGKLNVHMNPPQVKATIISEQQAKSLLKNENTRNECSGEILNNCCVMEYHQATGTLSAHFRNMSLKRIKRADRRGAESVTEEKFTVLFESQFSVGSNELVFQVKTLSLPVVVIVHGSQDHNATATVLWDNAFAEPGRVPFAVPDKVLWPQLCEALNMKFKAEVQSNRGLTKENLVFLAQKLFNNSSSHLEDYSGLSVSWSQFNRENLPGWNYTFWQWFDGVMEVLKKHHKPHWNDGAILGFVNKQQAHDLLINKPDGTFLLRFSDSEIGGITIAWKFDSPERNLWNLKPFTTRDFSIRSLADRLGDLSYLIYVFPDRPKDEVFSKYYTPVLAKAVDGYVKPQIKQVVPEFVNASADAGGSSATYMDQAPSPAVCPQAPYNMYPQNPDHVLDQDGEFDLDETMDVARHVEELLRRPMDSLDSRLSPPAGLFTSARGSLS
The experiment in a line: Inhibition of STAT5 in imatinib-resistant human K562 cells assessed as effect on STAT5 expression in presence of imatinib at 10 uM measured after 6 hrs by Western blot assay. Format: cell-based.

In series [7] the target is T1, Signal transducer and activator of transcription 5A (Homo sapiens). The experiment in a line: Inhibition of STAT5 phosphorylation in imatinib-resistant human K562 cells in presence of imatinib at 10 uM measured after 6 hrs by Western blot assay. Format: cell-based. In outline:
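K562-resistant cells (a doxorubicin-resistant K562 subclone, KD225) kept in RPMI 1640 with 10% FCS. Cells received 1 µM imatinib alone or with 10 µM compound for 6 h. Immunoblots were probed for STAT5 and for pSTAT5 (Tyr694/699), with GAPDH as loading control, and developed by ECL. Densitometry was normalised to the imatinib-only control set to 100%.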

The target of series [8] is T2, Peroxisome proliferator-activated receptor gamma (Homo sapiens, UniProt P37231).
T2 sequence (P37231 whole entry): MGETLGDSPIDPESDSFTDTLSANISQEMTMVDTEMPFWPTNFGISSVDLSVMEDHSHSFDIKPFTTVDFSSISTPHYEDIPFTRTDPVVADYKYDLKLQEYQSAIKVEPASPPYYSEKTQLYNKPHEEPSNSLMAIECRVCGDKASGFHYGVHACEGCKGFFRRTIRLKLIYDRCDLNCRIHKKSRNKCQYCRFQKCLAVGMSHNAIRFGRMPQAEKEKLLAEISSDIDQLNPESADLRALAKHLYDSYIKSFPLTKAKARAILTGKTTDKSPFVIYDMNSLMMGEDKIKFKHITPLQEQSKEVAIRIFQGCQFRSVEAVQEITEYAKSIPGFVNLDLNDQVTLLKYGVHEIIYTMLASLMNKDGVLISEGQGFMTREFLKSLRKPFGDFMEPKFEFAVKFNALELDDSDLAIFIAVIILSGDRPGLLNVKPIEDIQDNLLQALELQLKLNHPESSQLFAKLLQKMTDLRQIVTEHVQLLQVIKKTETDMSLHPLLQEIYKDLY
The series is described as follows: Agonist activity at human PPARgammaDEF receptor expressed in african green monkey COS7 cells transfected with pGal5-TK-pGL3/pRenilla-CMV assessed as intrinsic activity measured after 39 hrs by dual luciferase reporter assay. Format: cell-based.

pEC50: −log10 of the molar value. Activity calls are given as the source filed them. The calls are words filed in the database; no cut-off is given here.

For the compound `CCCc1nc(C(C)(C)O)c(C(=O)O)n1Cc1ccc(-c2ccccc2-c2nnn[nH]2)cc1` [OLMESARTAN], the Activity entry (with COS-7 [1]; in the series on COS-7 [2]; in series [3]) was “Non-Toxic” throughout.
Consider `CCCc1nc2cccc(C(=O)OC)c2n1Cc1ccc(-c2ccccc2C(=O)OC)cc1`, for which the Activity entry is reported as “Non-Toxic” in the series on COS-7 [1]; “Non-Toxic” with COS-7 [2]; 83% in series [4]; 50% in series [5]; “Non-Toxic” in series [3]. In addition, in series [6], the inhibition result was “inactive”. In series [7], the inhibition result is “Active”.
For the compound `CCCc1nc(C(C)(C)O)c(C(=O)OCc2oc(=O)oc2C)n1Cc1ccc(-c2ccccc2-c2nnn[nH]2)cc1` [OLMESARTAN MEDOXOMIL], the Activity entry (with COS-7 [1]; in the series with COS-7 [2]; in series [3]) was “Non-Toxic” each time.
Consider `CCOc1nc2cccc(C(=O)O)c2n1Cc1ccc(-c2ccccc2-c2nnn[nH]2)cc1` [CANDESARTAN], for which the Activity entry with COS-7 [1] is listed as “Non-Toxic”; in the series on COS-7 [2], “Non-Toxic”; in series [4], 42%; in series [3], “Non-Toxic”.
For `CCCc1nc2c(C)cc(-c3nc4ccccc4n3C)cc2n1Cc1ccc(-c2ccccc2C(=O)O)cc1` [TELMISARTAN], the Activity result with COS-7 [1] was “Non-Toxic”; in the series with COS-7 [2], “Non-Toxic”; in series [4], 63%; in series [3] it was “Non-Toxic”. Also, in series [6], the inhibition result is “inactive”. Also, the inhibition result in series [7] is “Active”.
Take `CCCc1nc2c(C(=O)OC)cccc2n1Cc1ccc(-c2ccccc2C(=O)OC)cc1`: the Activity entry in the series with COS-7 [1] was “Non-Toxic”; in the series on COS-7 [2], 20%; in series [4] it was 83%; in series [5], 50%; in series [3] it was “Non-Toxic”. The inhibition result in series [6] was “inactive”. For the same compound, in series [7], the inhibition entry is “Active”.
For `CCCc1nc2c(C)cc(-c3nc4ccccc4n3C)cc2n1Cc1ccc(-c2ccccc2C(N)=O)cc1`, in series [8], the pEC50 (in general, −log10 of the EC50, conventionally taken in molar units) was 5.04. Besides, the Activity entry in the series on COS-7 [1] is “Non-Toxic”; in the series on COS-7 [2], “Non-Toxic”; in series [4], 89%; in series [5] it was 50%; in series [3], “Non-Toxic”. Further, the inhibition result in series [6] is “inactive”. In series [7], the inhibition result is “Active”.
Turning to `CCCCC1=NC2(CCCC2)C(=O)N1Cc1ccc(-c2ccccc2-c2nnn[nH]2)cc1` [IRBESARTAN], the Activity result with COS-7 [1] was “Non-Toxic”; with COS-7 [2], “Non-Toxic”; in series [4], 31%; in series [3] it was “Non-Toxic”.
On to `CCc1ccc(CCOc2ccc(CC3SC(=O)NC3=O)cc2)nc1` (centres undefined) [PIOGLITAZONE], for which the Activity entry (in the series with COS-7 [1]; with COS-7 [2]; in series [3]) was “Non-Toxic” in each case.
For `CCCc1nc2cccc(C(=O)O)c2n1Cc1ccc(-c2ccccc2C(=O)O)cc1`, the Activity entry in the series on COS-7 [1] is given as “Non-Toxic”; with COS-7 [2] it was “Non-Toxic”; in series [4], 12%; in series [3] it was “Non-Toxic”. Besides, the inhibition entry in series [6] and in series [7] was “inactive” each time.
Consider `CCCCc1nc(Cl)c(CO)n1Cc1ccc(-c2ccccc2-c2nn[nH]n2)cc1` [LOSARTAN], for which the Activity result (with COS-7 [1]; in the series with COS-7 [2]; in series [3]) was “Non-Toxic” throughout.
For `CCCc1nc2c(C(=O)O)cccc2n1Cc1ccc(-c2ccccc2C(=O)OC)cc1`, the Activity result was “Non-Toxic” in the series on COS-7 [1], “Non-Toxic” in the series on COS-7 [2], 56% in series [4] and “Non-Toxic” in series [3]. Moreover, the inhibition entry in series [6] is “inactive”. Besides, the inhibition result in series [7] was “Active”.
On to `CCCc1nc2c(C(=O)O)cccc2n1Cc1ccc(-c2ccccc2C(=O)O)cc1`, for which the Activity entry is recorded as “Non-Toxic” in the series with COS-7 [1], “Non-Toxic” in the series with COS-7 [2], 12% in series [4] and “Non-Toxic” in series [3]. For the same compound, the inhibition result in series [6] and in series [7] was “inactive” in each case.
Consider `CCOc1nc2cccc(C(=O)OC(C)OC(=O)OC3CCCCC3)c2n1Cc1ccc(-c2ccccc2-c2nnn[nH]2)cc1` (centres undefined) [CANDESARTAN CILEXETIL], for which the Activity result (in the series on COS-7 [1]; in the series on COS-7 [2]; in series [3]) was “Non-Toxic” throughout.

The record behind these values is ChEMBL document CHEMBL4765286, “Identification and development of non-cytotoxic cell death modulators: Impact of sartans and derivatives on PPARγ activation and on growth of imatinib-resistant chronic myelogenous leukemia cells” (Eur J Med Chem, 2020).
